In data set [1] the test system is OVCAR-3. The experiment in a line: Cytotoxicity against human OVCAR3 cells assessed as reduction in cell viability after 72 hrs by WST8 assay. Format: functional, cell-based. The note with it: OVCAR-3, 72 h. In general terms: Tetrazolium assays rely on reduction of a dye to a coloured formazan, in cell work by metabolically active cells.
Data set [2] is described as follows: Cytotoxicity against human OVK18 cells assessed as reduction in cell viability after 72 hrs by WST8 assay. The class given is functional, cell-based. The note with it: OVK18, 72 h.
The species named for data set [3] is Homo sapiens. In words: Induction of microtubule disruption in human OVCAR3 cells assessed as nuclear fragmentation at 10 nM after 24 hrs by Alexa Fluor 647/DAPI staining based fluorescence microscopic method. The class given is cell-based. A digest of the protocol: (§1)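 OVCAR3 cells treated for 24 h, then imaged by confocal fluorescence microscopy. Nuclei were stained directly with DAPI. α-Tubulin was detected with an Alexa Fluor 647-conjugated secondary antibody. Microtubule architecture, cytoskeleton and nuclear morphology (contraction, fragmentation) were scored.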

The species named for data set [4] is Homo sapiens. The experiment in a line: Induction of microtubule disruption in human OVCAR3 cells assessed as change in microtubule architecture at 10 nM after 24 hrs by Alexa Fluor 647/DAPI staining based fluorescence microscopic method. Format: cell-based. A digest of the protocol: as §1
For data set [5], the species on record is Homo sapiens. In words: Induction of microtubule disruption in human OVCAR3 cells assessed as cytoskeleton contraction at 10 nM after 24 hrs by Alexa Fluor 647/DAPI staining based fluorescence microscopic method. The class given is cell-based. A digest of the protocol: as §1
For data set [6], the species on record is Homo sapiens. The experiment in a line: Induction of microtubule disruption in human OVCAR3 cells assessed as nuclear contraction at 10 nM after 24 hrs by Alexa Fluor 647/DAPI staining based fluorescence microscopic method. The class given is cell-based. In short, it runs like this: as §1
For data set [7], the species on record is Homo sapiens. The experiment in a line: Induction of microtubule disruption in human OVCAR3 cells assessed as cytoskeleton contraction at 1 nM after 24 hrs by Alexa Fluor 647/DAPI staining based fluorescence microscopic method. Format: cell-based. In short, it runs like this: as §1
The species entered for another data set is Sus scrofa. The experiment in a line: Inhibition of pig brain tubulin polymerization at 5 uM measured every 1 min for 60 mins by HTS assay.
Data set [8] is filed under the species Homo sapiens. The experiment in a line: Induction of microtubule disruption in human OVCAR3 cells assessed as change in microtubule architecture at 1 nM after 24 hrs by Alexa Fluor 647/DAPI staining based fluorescence microscopic method. Format: cell-based. In short, it runs like this: as §1
Another data set deals with T1, Beta-galactosidase (Homo sapiens, UniProt P16278).
T1 sequence (P16278 whole entry): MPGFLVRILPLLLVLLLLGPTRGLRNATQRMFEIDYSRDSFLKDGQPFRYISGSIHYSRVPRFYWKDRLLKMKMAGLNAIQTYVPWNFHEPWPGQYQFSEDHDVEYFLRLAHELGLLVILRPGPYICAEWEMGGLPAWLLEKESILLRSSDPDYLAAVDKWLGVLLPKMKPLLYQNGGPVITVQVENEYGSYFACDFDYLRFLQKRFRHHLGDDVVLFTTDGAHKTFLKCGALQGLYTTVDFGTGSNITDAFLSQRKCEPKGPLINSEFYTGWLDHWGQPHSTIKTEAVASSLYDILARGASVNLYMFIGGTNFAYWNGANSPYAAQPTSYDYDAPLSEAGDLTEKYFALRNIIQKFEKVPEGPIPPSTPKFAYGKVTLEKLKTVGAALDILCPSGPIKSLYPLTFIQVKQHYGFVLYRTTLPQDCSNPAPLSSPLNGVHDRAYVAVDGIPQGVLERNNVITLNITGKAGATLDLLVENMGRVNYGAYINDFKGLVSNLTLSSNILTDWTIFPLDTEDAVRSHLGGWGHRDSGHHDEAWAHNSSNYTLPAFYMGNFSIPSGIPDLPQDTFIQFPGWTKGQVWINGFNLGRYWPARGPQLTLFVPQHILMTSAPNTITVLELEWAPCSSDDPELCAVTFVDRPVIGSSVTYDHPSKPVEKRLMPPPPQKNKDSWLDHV
The experiment in a line: Prodrug activation in PBS buffer assessed as beta-galactosidase (unknown origin) mediated CA4 formation at 0.2 mM after 1 hr by HPLC analysis. The note with it: 200 µM.

Data set [9] relates to OVK18. The experiment in a line: Cytotoxicity against human OVK18 cells assessed as reduction in cell viability at 10 nM after 48 hrs in presence of beta-galactosidase inhibitor beta-GA by WST8 assay. Format: functional, cell-based. In short, it runs like this: (§2)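 β-Galactosidase inhibition condition was 1 mM β-GA present during compound treatment.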
In data set [10] the test system is OVCAR-3. The experiment in a line: Cytotoxicity against human OVCAR3 cells assessed as reduction in cell viability at 10 nM after 48 hrs in presence of beta-galactosidase inhibitor beta-GA by WST8 assay. The class given is functional, cell-based. A digest of the protocol:
as §2

The species entered for data set [11] is Homo sapiens. The experiment in a line: Induction of microtubule disruption in human OVCAR3 cells assessed as cytoskeleton contraction at 20 to 200 nM after 24 hrs by Alexa Fluor 647/DAPI staining based fluorescence microscopic method. Format: cell-based. A digest of the protocol:
as §1

Data set [12] is filed under the species Homo sapiens. The experiment in a line: Induction of microtubule disruption in human OVCAR3 cells assessed as nuclear contraction at 20 to 200 nM after 24 hrs by Alexa Fluor 647/DAPI staining based fluorescence microscopic method. Format: cell-based. In short, it runs like this:
as §1

Data set [13] is filed under the species Homo sapiens. In words: Induction of microtubule disruption in human OVCAR3 cells assessed as nuclear fragmentation at 20 to 200 nM after 24 hrs by Alexa Fluor 647/DAPI staining based fluorescence microscopic method. The class given is cell-based. In short, it runs like this: as §1
In data set [14] the test system is OVCAR-3. In words: Cytotoxicity against human OVCAR3 cells assessed as reduction in cell viability at 200 nM after 48 hrs in presence of beta-galactosidase inhibitor beta-GA by WST8 assay. Format: functional, cell-based. A digest of the protocol: as §2
For data set [15], the species on record is Homo sapiens. In words: Induction of microtubule disruption in human OVCAR3 cells assessed as change in microtubule architecture at 20 to 200 nM after 24 hrs by Alexa Fluor 647/DAPI staining based fluorescence microscopic method. Format: cell-based. A digest of the protocol: as §1
Data set [16] has as its system OVK18. In words: Cytotoxicity against human OVK18 cells assessed as reduction in cell viability at 200 nM after 48 hrs in presence of beta-galactosidase inhibitor beta-GA by WST8 assay. The class given is functional, cell-based. A digest of the protocol:
as §2

Activity calls are given as the source filed them. The rule behind the calls is not given here.

One may read the EC50 as the concentration that produces a half-maximal response.

On to `COc1ccc(/C=C\c2cc(OC)c(OC)c(OC)c2)cc1O` [COMBRETASTATIN A4], for which the EC50 came to 3.45 nM in the data set on OVCAR-3 [1] and 1.99 nM in data set [2]. The outcome in the data set filed under Homo sapiens [3], in the data set listed under Homo sapiens [4], in the data set filed under Homo sapiens [5] and in the data set listed under Homo sapiens [6] was Active.

In the case of `COc1ccc(/C=C\c2cc(OC)c(OC)c(OC)c2)cc1OCc1ccc(O[C@@H]2O[C@H](CO)[C@H](O)[C@H](O)[C@H]2O)cc1`, the results for the EC50 (in the data set on OVCAR-3 [1]; in data set [2]) were 2.47 nM and 2.67 nM, respectively. For the same compound, the outcome in the data set listed under Homo sapiens [7], in the data set filed under Homo sapiens [3], in the data set listed under Homo sapiens [4], in the data set listed under Homo sapiens [5] and in the data set listed under Homo sapiens [6] was Active. For the same compound, the inhibition result in the data set listed under Sus scrofa is “inactive”. The result in the data set listed under Homo sapiens [8], in the data set with OVK18 [9] and in the data set with OVCAR-3 [10] was inactive. In addition, the Drug metabolism entry on Beta-galactosidase is recorded as “Metabolite_Detected”.

`COc1ccc(/C=C\c2cc(OC)c(OC)c(OC)c2)cc1O[C@@H]1O[C@H](CO)[C@H](O)[C@H](O)[C@H]1O`: the values for the EC50 (with OVCAR-3 [1]; in data set [2]) were 69.1 nM and 252 nM, respectively. The outcome in the data set filed under Homo sapiens [11], in the data set filed under Homo sapiens [12], in the data set filed under Homo sapiens [13] and in the data set filed under Homo sapiens [15] was Active. Further, the inhibition result in the data set filed under Sus scrofa is “inactive”. Also, the result with OVCAR-3 [14] and in the data set with OVK18 [16] was inactive. Further, the Drug metabolism result on Beta-galactosidase was “Metabolite_Detected”.

(Values after ChEMBL document CHEMBL3992549, “Combretastatin A4-β-Galactosyl Conjugates for Ovarian Cancer Prodrug Monotherapy” (ACS Med Chem Lett, 2017).)
